According to article PMC7081261 (ACS Omega, 2020):

Test system: DU-145 prostate carcinoma cells
Assay: MTT cell viability assay
Assay type: cell-based
Conditions: 24 h
In short: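 DU-145 prostate carcinoma cells grown at 37 °C, 5% CO2, then seeded at 1.5 × 10^5 cells per well. Test compound dilution series (10–500 μg/mL) prepared in RPMI-1640 and applied for 24 h; viability read by MTT, expressed as IC50. Elevated-Zn2+ conditions: medium adjusted with 50 μM ZnCl2. DTNB conditions: cells preincubated 1 h in RPMI-1640 with 2.5 mM DTNB, and dilution series supplemented with 1 mM DTNB during the 24 h exposure.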

(GHHPG)2
cytotoxicity against DU-145 cells (in words) (elevated Zn2+ (50 μM ZnCl2), no DTNB): No activity | cytotoxicity against DU-145 cells (in words) (normal Zn2+ conditions (no ZnCl2 added)): No activity

H2N-EAEAEA-SS-(Ac)CAhxGHHPHGHHPH-amide (disulfide) [(EA)3-thiol]
cytotoxicity against DU-145 cells (in words) (Zn2+ condition not stated): no activity
